Calls of active or inactive are those of the source. No cut-off for these calls is given here.
Assays:
Ephrin type-A receptor 2 [1] = target: T1, Ephrin type-A receptor 2 (Homo sapiens, UniProt P29317); assay: Inhibition of EphA2 ACT labeling site in human Huh-7 cell lysate at 1 uM by KiNativ Profiling analysis relative to control; type: subcellular
[2] = target: T2, Tyrosine-protein kinase ABL1 (Homo sapiens, UniProt P00519); assay: Inhibition of ABL Lys1 labeling site in human Huh-7 cell lysate at 1 uM by KiNativ Profiling analysis relative to control; type: subcellular
T2 sequence (P00519 whole entry): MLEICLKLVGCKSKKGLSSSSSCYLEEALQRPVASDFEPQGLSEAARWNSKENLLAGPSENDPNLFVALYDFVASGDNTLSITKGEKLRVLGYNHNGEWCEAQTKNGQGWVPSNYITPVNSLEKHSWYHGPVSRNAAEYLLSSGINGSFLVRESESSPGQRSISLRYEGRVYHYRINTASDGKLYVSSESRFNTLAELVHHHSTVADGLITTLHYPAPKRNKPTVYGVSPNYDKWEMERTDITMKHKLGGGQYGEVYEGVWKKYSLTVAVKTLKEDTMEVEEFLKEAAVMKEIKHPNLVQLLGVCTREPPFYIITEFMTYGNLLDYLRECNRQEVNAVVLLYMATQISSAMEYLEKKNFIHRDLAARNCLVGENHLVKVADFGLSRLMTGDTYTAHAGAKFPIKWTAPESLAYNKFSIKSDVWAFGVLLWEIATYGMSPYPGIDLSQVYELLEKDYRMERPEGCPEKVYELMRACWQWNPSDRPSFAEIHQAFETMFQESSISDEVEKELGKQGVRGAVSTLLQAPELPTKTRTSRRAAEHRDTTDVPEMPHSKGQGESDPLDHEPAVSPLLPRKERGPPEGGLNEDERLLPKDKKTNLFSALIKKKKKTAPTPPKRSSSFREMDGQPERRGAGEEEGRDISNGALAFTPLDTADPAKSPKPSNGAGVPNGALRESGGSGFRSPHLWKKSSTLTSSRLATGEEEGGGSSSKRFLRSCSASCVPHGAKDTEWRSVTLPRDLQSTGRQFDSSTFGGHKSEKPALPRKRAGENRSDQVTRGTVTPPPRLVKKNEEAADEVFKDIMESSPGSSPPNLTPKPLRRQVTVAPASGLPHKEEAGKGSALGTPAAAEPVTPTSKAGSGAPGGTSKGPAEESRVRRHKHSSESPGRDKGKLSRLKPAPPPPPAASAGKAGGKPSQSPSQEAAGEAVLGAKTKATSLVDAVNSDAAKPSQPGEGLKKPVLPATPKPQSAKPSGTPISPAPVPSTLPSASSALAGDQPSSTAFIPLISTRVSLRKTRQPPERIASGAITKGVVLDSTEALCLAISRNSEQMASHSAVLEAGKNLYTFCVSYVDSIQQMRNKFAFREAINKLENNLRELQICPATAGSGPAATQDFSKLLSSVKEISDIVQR

Ephrin type-A receptor 2 [3] = target: T1, Ephrin type-A receptor 2; assay: Inhibition of EphA2 (unknown origin) ACT labeling site by KiNativ Profiling analysis
[4] = target: T3, Tyrosine-protein kinase CSK (Homo sapiens, UniProt P41240); assay: Inhibition of CSK (unknown origin) ACT labeling site by KiNativ Profiling analysis
[5] = target: T4, Mitogen-activated protein kinase kinase kinase 20 (Homo sapiens, UniProt Q9NYL2); assay: Inhibition of ZAK (unknown origin) Lys1 labeling site by KiNativ Profiling analysis
Target sequence in this assay (Q9NYL2 whole entry): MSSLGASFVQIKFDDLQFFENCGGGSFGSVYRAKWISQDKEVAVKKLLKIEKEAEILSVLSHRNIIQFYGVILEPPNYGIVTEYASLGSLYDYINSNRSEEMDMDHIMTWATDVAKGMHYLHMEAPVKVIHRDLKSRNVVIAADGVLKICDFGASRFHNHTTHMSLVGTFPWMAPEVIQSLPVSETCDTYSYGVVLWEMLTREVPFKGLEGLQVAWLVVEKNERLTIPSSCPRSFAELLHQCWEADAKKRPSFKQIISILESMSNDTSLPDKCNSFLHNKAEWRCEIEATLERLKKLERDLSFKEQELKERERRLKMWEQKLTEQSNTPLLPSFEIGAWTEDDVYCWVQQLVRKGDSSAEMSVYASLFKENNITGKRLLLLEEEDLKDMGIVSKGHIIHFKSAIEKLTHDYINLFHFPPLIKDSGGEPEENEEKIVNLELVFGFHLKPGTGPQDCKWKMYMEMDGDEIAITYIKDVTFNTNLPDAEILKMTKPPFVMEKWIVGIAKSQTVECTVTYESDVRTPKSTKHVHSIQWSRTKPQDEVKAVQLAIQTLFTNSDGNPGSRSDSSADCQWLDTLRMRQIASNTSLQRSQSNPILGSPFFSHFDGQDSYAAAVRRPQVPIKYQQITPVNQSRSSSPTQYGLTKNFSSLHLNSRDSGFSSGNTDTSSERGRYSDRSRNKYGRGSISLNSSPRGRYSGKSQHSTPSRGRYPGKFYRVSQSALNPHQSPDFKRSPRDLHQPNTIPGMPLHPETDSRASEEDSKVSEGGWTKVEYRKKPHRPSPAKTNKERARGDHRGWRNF

[6] = target: T5, Mitogen-activated protein kinase 14 (Homo sapiens, UniProt Q16539); assay: Inhibition of p38 alpha (unknown origin) by KiNativ Profiling analysis
T5 sequence (Q16539 whole entry): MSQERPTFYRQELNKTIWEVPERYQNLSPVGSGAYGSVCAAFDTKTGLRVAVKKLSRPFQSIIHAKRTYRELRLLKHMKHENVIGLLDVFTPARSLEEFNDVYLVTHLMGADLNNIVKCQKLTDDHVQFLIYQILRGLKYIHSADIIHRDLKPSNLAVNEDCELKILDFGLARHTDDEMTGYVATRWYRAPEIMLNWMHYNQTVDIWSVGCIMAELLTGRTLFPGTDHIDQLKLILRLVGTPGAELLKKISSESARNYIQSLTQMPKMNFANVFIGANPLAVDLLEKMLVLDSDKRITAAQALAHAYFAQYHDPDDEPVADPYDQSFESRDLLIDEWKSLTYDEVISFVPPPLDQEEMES

BaF3 [7] = assay: Antiproliferative activity against parental mouse BaF3 cells assessed reduction in cell viability measured after 48 hrs by Celltiter-glo assay; type: functional, cell-based; settings: BaF3, 48 h
[8] = target: T4, Mitogen-activated protein kinase kinase kinase 20; assay: Inhibition of ZAK Lys1 labeling site in human Huh-7 cell lysate at 1 uM by KiNativ Profiling analysis relative to control; type: subcellular
Target sequence in this assay (Q9NYL2 2-800 limits assumed): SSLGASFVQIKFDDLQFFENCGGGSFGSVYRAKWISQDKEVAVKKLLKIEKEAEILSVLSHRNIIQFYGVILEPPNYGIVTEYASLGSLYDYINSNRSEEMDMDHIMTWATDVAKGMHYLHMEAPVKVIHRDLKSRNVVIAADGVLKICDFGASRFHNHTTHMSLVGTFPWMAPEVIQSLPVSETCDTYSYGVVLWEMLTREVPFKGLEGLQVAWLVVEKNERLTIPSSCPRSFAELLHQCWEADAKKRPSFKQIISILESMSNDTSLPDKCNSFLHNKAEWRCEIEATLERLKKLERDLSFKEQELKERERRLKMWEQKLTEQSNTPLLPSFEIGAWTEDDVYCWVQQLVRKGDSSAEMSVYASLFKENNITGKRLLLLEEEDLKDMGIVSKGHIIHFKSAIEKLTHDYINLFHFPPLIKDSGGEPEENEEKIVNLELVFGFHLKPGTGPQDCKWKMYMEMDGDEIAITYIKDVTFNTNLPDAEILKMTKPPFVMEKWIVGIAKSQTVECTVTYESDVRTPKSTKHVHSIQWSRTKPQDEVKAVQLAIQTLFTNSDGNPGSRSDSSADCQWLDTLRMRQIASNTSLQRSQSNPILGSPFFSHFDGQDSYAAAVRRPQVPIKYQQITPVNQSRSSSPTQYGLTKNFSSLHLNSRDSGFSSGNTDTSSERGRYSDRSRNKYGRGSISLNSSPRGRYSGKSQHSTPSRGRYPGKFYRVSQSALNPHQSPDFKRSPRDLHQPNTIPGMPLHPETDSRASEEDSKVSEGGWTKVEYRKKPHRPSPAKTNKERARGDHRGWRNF

[9] = target: T3, Tyrosine-protein kinase CSK; assay: Inhibition of CSK ACT labeling site in human Huh-7 cell lysate at 1 uM by KiNativ Profiling analysis relative to control; type: subcellular
[10] = target: T6, Mitogen-activated protein kinase kinase kinase kinase 2 (Homo sapiens, UniProt Q12851); assay: Inhibition of MAP4K2 (unknown origin) Lys1 labeling site by KiNativ Profiling analysis
T6 sequence (Q12851 whole entry): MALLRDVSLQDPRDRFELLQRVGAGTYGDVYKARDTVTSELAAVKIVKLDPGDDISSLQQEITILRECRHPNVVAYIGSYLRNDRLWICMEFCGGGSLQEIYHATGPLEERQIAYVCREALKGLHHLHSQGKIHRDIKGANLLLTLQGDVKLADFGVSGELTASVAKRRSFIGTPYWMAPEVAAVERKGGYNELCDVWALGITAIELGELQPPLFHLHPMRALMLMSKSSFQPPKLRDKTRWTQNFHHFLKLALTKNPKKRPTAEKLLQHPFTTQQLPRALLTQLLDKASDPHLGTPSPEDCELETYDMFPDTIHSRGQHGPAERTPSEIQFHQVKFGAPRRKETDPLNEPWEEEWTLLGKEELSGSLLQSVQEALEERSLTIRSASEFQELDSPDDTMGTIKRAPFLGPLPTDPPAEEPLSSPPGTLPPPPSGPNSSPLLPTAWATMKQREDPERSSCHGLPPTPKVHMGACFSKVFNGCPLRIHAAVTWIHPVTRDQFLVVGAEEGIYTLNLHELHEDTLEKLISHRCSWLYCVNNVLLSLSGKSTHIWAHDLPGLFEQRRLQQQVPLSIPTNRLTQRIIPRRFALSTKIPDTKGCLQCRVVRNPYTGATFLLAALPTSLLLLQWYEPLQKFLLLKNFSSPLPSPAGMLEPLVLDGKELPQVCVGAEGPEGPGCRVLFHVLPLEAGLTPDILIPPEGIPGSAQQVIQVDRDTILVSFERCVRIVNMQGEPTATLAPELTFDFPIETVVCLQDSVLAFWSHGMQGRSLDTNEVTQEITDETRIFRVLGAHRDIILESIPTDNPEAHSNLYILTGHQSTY

BaF3 [11] = assay: Antiproliferative activity against parental mouse BaF3 cells harbouring Bcr/Abl assessed reduction in cell viability measured after 48 hrs by Celltiter-glo assay; type: functional, cell-based; settings: BaF3, 48 h
Outline: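 Cells were grown with serial dilutions of compound for 48 h, and viability was read by CellTiter-Glo. IC50 was derived from the dose–response curve. Parental Ba/F3 cells were grown in the presence of interleukin 3. The BCR-ABL line is BCR-ABL-dependent Ba/F3.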

[12] = target: T7, Mitogen-activated protein kinase kinase kinase 7 (Homo sapiens, UniProt O43318); assay: Inhibition of TAK1 (unknown origin) Lys2 labeling site by KiNativ Profiling analysis
T7 sequence (O43318 whole entry): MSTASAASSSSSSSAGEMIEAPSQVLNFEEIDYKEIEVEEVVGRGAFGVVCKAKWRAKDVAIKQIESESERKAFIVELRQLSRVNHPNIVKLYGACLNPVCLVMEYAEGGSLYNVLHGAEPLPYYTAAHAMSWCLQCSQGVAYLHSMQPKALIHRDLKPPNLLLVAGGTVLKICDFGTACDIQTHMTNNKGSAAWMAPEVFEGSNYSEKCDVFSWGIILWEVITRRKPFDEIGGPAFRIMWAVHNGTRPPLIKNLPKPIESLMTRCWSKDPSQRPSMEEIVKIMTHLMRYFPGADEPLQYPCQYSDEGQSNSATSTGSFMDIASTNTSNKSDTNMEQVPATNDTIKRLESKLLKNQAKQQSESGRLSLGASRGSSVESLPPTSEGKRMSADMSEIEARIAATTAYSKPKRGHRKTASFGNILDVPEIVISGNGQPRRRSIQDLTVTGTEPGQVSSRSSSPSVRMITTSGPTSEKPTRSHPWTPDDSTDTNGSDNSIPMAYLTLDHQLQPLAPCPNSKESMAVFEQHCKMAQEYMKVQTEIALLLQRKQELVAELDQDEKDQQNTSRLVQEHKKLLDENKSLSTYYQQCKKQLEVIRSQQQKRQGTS

[13] = target: T8, Mitogen-activated protein kinase kinase kinase 7 (Homo sapiens) (UniProt O43318); assay: Inhibition of TAK1 Lys2 labeling site in human A-375 cells at 0.5 uM by KiNativ Profiling analysis relative to control; type: cell-based
T8 sequence (whole entry): T7 sequence (O43318 whole entry)

[14] = target: T5, Mitogen-activated protein kinase 14; assay: Inhibition of p38 alpha in human Huh-7 cell lysate at 1 uM by KiNativ Profiling analysis relative to control; type: subcellular
[15] = target: T2, Tyrosine-protein kinase ABL1; assay: Inhibition of ABL ACT labeling site in human Huh-7 cell lysate at 1 uM by KiNativ Profiling analysis relative to control; type: subcellular
[16] = target: T9, Mitogen-activated protein kinase kinase kinase kinase 2 (Homo sapiens) (UniProt Q12851); assay: Inhibition of MAP4K2 Lys1 labeling site in human A-375 cells at 0.5 uM by KiNativ Profiling analysis relative to control; type: cell-based
T9 sequence (whole entry): T6 sequence (Q12851 whole entry)

[17] = Volume of distribution at steady state in Swiss albino mouse at 1 mg/kg, iv measured upto 24 hrs by LC/MS/MS analysis; type: ADME, organism-based; settings: in vivo
Outline: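 Blood was sampled at 0, 0.083, 0.25, 0.5, 1, 2, 4, 8, 12 and 24 h (three mice per point, K2EDTA). Plasma was precipitated with acetonitrile and quantified by LC/MS/MS (LLOQ 1.138 ng/mL).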

[18] = Oral bioavailability in Swiss albino mouse at 10 mg/kg measured upto 24 hrs by LC/MS/MS analysis; type: ADME, organism-based; settings: in vivo
Outline: (§1)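 Blood was taken at 0, 0.25, 0.5, 1, 2, 4, 6, 8, 12 and 24 h from three mice per time point, into K2EDTA. Plasma was acetonitrile-precipitated and analyzed by LC/MS/MS (LLOQ 1.138 ng/mL).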

[19] = Cmax in Swiss albino mouse at 10 mg/kg, po measured upto 24 hrs by LC/MS/MS analysis; type: ADME, organism-based; settings: in vivo
[20] = Cmax in Swiss albino mouse at 1 mg/kg, iv measured upto 24 hrs by LC/MS/MS analysis; type: ADME, organism-based; settings: in vivo
Outline: (§2)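 Male Swiss albino mice. […] Blood was taken into K2EDTA from three mice per time point, from 0 to 24 h. Plasma was precipitated with acetonitrile and analysed by LC/MS/MS (LLOQ 1.138 ng/mL).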

[21] = target: Tyrosine-protein kinase Fer (Homo sapiens, UniProt P16591); assay: Inhibition of FER (unknown origin) ACT labeling site by KiNativ Profiling analysis
[22] = target: T10, Tyrosine-protein kinase Fes/Fps (Homo sapiens, UniProt P07332); assay: Inhibition of FES (unknown origin) by KiNativ Profiling analysis
T10 sequence (P07332 whole entry): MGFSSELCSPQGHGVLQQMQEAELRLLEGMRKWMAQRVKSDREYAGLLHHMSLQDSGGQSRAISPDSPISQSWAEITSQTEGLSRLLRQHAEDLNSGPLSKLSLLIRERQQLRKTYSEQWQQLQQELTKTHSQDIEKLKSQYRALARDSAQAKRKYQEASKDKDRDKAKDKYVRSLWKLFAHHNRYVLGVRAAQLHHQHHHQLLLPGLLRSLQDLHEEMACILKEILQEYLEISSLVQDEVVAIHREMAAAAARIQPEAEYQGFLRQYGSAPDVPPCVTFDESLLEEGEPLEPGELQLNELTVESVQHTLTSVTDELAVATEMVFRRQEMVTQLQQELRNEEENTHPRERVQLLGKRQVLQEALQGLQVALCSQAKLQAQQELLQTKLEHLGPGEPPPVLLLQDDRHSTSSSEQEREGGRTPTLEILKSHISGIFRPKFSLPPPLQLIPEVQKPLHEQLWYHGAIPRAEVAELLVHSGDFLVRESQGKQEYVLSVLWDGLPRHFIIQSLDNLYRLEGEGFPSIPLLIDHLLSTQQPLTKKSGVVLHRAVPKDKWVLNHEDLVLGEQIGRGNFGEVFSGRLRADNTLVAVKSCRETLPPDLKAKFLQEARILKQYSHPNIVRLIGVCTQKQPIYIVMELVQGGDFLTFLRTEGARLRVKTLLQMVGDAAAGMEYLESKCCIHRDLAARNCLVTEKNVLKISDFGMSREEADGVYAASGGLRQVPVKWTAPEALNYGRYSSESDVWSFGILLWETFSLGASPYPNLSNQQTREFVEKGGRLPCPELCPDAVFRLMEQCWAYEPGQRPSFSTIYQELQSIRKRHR

[23] = target: T10, Tyrosine-protein kinase Fes/Fps; assay: Inhibition of FES Lys1 labeling site in human Huh-7 cell lysate at 1 uM by KiNativ Profiling analysis relative to control; type: subcellular
[24] = AUC last in Swiss albino mouse at 1 mg/kg, iv measured upto 24 hrs by LC/MS/MS analysis; type: ADME, organism-based; settings: in vivo; outline: as §2
[25] = Half life in Swiss albino mouse at 1 mg/kg, iv measured upto 24 hrs by LC/MS/MS analysis; type: ADME, organism-based; settings: in vivo; outline: as §2
[26] = Tmax in Swiss albino mouse at 10 mg/kg, po measured upto 24 hrs by LC/MS/MS analysis; type: ADME, organism-based; settings: in vivo; outline: as §1
[27] = AUC last in Swiss albino mouse at 10 mg/kg, po measured upto 24 hrs by LC/MS/MS analysis; type: ADME, organism-based; settings: in vivo
MEF [28] = assay: Inhibition of IL-1 induced p38 MAPK phosphorylation level in TAK1 deficient mouse MEF cells at low concentration incubated for 1 hr followed by IL-1 stimulation by Western blot analysis; type: functional, cell-based
Outline: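 WT and TAK1-null MEFs were grown in DMEM with 10% FBS, then held in 0.1% FBS for 16 h. Cells were pretreated with inhibitor for 1 h, then stimulated with mouse IL-1α (5 ng/mL, 10 min). Cells were lysed in ice-cold buffer, and extracts were cleared at 16000g and analysed by Western blot.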

MEF [29] = assay: Inhibition of TGF-beta induced SMAD2 phosphorylation level in TAK1 deficient mouse MEF cells at low concentration incubated for 1 hr followed by TGF-beta stimulation by Western blot analysis; type: functional, cell-based
Outline: (§3)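 TAK1-null MEFs grown in DMEM with 10% FBS, 2 mM L-glutamine and penicillin/streptomycin at 37 °C under 5% CO2. Inhibitors added 1 h before TGFβ (50 pM, 45 min). Cells lysed in ice-cold buffer with phosphatase and protease inhibitors, extracts cleared at 16000g, then p38 and SMAD2 phosphorylation assessed by Western blot.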

MEF [30] = assay: Inhibition of TGF-beta induced p38 MAPK phosphorylation level in TAK1 deficient mouse MEF cells at low concentration incubated for 1 hr followed by TGF-beta stimulation by Western blot analysis; type: functional, cell-based; outline: as §3
MEF [31] = assay: Inhibition of TGFbeta induced SMAD2 phosphorylation level in TAK1 deficient mouse MEF cells at low concentration incubated for 1 hr followed by TGFbeta stimulation by Western blot analysis

T1 sequence (P29317 whole entry): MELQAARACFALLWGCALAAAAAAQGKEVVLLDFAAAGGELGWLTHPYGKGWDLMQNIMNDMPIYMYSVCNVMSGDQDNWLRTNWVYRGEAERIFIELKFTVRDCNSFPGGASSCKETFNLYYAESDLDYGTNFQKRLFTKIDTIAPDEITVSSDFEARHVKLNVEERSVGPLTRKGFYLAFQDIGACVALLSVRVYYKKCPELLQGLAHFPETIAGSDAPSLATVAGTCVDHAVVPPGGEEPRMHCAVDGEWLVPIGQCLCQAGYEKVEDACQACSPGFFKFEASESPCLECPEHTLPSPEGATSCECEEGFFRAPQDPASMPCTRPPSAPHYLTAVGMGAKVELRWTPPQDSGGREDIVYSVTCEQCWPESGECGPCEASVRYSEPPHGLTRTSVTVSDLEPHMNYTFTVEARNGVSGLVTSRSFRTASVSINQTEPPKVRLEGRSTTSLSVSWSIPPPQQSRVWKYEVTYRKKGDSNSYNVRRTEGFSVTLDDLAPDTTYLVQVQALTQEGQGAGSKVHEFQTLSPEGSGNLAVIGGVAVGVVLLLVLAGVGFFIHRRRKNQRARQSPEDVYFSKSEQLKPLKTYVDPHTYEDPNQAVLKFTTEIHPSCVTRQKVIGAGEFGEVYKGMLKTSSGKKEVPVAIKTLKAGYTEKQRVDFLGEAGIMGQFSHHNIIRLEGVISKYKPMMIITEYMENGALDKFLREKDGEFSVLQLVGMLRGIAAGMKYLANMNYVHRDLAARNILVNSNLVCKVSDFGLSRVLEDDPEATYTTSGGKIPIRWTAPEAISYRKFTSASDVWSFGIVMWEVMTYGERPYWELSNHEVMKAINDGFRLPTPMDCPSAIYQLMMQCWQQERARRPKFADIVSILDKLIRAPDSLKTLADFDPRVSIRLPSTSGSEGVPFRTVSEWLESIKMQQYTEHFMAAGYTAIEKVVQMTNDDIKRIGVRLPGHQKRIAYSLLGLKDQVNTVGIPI

IC50 [5]	IC50 [6]	inhibition [8]	IC50 [10]	IC50 [12]	inhibition [13]	inhibition [14]	inhibition [15]	inhibition [16]	Vdss [17]	F [18]	Cmax [19]	Cmax [20]	AUClast [24]	t1/2 [25]	Tmax [26]	AUClast [27]	SMILES	IC50 (BaF3 [7])	IC50 (BaF3 [11])	further results
72.5 nM	70.1 nM	> 96%	20.6 nM	217 nM	74.3%	91.8%	92.8%	84.3%									CCN1CCN(Cc2ccc(NC(=O)c3ccc(C)c(CCc4cnc5[nH]ccc5c4OC)c3)cc2C(F)(F)F)CC1	4810 nM	10 nM	inhibition (Ephrin type-A receptor 2 [1]): 80.9%; inhibition [2]: 77.2%; IC50 (Ephrin type-A receptor 2 [3]): 77.1 nM; IC50 [4]: 12.5 nM; inhibition [9]: 89.9%
	149 nM		18.2 nM	41.1 nM	57.7%	82.8%	59.6%	> 94%	5.42 L/kg	38.6%	233 ng/mL	317 ng/mL	554 ng·h/mL	2.94 h	4 h	2136 ng·h/mL	CCN1CCN(Cc2ccc(NC(=O)c3ccc(C)c(Oc4ncnc5[nH]c(C)cc45)c3)cc2C(F)(F)F)CC1	> 10000 nM	20 nM	IC50 [21]: 74.8 nM; IC50 [22]: 69.7 nM; inhibition [23]: 82.7%
127 nM	29.8 nM	95.2%	43.8 nM	75.5 nM	86.5%	96.6%	93%	89.9%	6.1 L/kg	11.1%	61.3 ng/mL	280.3 ng/mL	167.9 ng·h/mL	0.87 h	0.5 h	186.2 ng·h/mL	CCN1CCN(Cc2ccc(NC(=O)c3ccc(C)c(Oc4ncnc5[nH]ncc45)c3)cc2C(F)(F)F)CC1	7910 nM	55 nM	
																	COc1cc(O)c2c(c1)/C=C/C[C@H](O)[C@H](O)C(=O)/C=C\C[C@H](C)OC2=O			inhibition (MEF [28]): Active; inhibition (MEF [29]): Active; inhibition (MEF [30]): Active; inhibition (MEF [31]): Active
